Laboratory results published in ChEMBL document CHEMBL1128171, “A series of N4-imidoethyl derivatives of 1-(2,3-dihydro-1,4-benzodioxin-5-yl)piperazine as 5-HT1A receptor ligands: synthesis and structure-affinity relationships” (J Med Chem, 1995).

What was measured:
[1] = molecular target: T1, 5-hydroxytryptamine receptor 1A (Rattus norvegicus, UniProt P19327); experiment: Inhibition of [3H]2-(di-N-propylamino)-8-hydroxytetralin binding to 5-HT1A receptor of rat frontal cortex homogenates; type: tissue-based
T1 sequence (P19327 whole entry): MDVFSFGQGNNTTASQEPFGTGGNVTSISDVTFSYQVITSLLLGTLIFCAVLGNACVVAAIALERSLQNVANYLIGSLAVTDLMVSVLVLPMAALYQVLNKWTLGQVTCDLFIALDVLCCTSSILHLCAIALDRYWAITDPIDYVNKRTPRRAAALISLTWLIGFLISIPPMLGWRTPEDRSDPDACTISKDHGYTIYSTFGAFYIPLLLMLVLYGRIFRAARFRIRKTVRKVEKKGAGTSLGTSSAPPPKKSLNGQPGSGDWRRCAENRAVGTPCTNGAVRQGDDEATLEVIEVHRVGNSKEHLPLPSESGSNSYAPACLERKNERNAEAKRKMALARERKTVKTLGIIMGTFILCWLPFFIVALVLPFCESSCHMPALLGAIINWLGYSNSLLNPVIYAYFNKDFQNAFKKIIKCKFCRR
How it was run: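 Rat frontal cortex homogenates incubated with [3H]-8-OH-DPAT at 37 °C, pH 7.7. Four to six drug concentrations, each in triplicate; three to six assays per value. IC50 for displacement of specific binding converted to Ki by Cheng–Prusoff using radioligand concentration and Kd. Reported as pKi.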

[2] = Ionisation constant of the compound; type: ADME
How it was run: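 Potentiometric titration at 37 °C (±1 °C) under nitrogen, using a glass pH electrode calibrated at pH 4, 7 and 9. 30 mg substance in 40 mL 0.1 M KCl in carbonate-free water, 0.002-0.005 M. Titrant 0.05 M NaOH added in 0.05 mL steps. pKa calculated from 5-15 curve points (pre-precipitation only) and averaged.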

SMILES	Ki [1] [nM]	pKa [2]
CC1(C)CC(=O)N(CCN2CCN(c3cccc4c3OCCO4)CC2)C(=O)C1	4.68	6.42
Cc1ccc2c(c1)C(=O)N(CCN1CCN(c3cccc4c3OCCO4)CC1)C2=O	4.79	6.1
O=C1CCC(=O)N1CCN1CCN(c2cccc3c2OCCO3)CC1	110	6.16
CC1CC(=O)N(CCN2CCN(c3cccc4c3OCCO4)CC2)C1=O (configuration not stated)	151	6.16
O=C1C2CC=CCC2C(=O)N1CCN1CCN(c2cccc3c2OCCO3)CC1 (configuration not stated)	10	6.05
O=C1CCCC(=O)N1CCN1CCN(c2cccc3c2OCCO3)CC1	347	6.4
CC1=CC(=O)N(CCN2CCN(c3cccc4c3OCCO4)CC2)C1=O	63.1	6.3
O=C1C=CC(=O)N1CCN1CCN(c2cccc3c2OCCO3)CC1	977	5.9
O=C1C2=C(CCCC2)C(=O)N1CCN1CCN(c2cccc3c2OCCO3)CC1	6.46	6.3
O=C1c2ccccc2C(=O)N1CCN1CCN(c2cccc3c2OCCO3)CC1	32.4	
O=C1CC2(CCCC2)CC(=O)N1CCN1CCN(c2cccc3c2OCCO3)CC1	0.708	6.51
O=C1C2CCCCC2C(=O)N1CCN1CCN(c2cccc3c2OCCO3)CC1 (configuration not stated)		6.07
